Experimental data as given in ChEMBL document CHEMBL2429791, “Preparation of asymmetric urea derivatives that target prostate-specific membrane antigen for SPECT imaging” (J Med Chem, 2013).

Experiments:
LNCaP [1] = test: Biodistribution in LNCAP cells in C.B.-17/Icr +/+ Jcl mouse xenografted with human LNCAP and PC3 cells at 25.9 MBq, iv after 6 hrs; format: ADME, organism-based; settings: in vivo
Outline: (§1)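 ¹²⁵I-labelled tracer given iv by tail vein to mice (22–24 g) bearing LNCaP (left shoulder) and PC-3 (right shoulder) xenografts of about 5–10 mm, grown from 1–5 × 10⁶ cells in 1:1 Matrigel. n=4 per time point; decapitated at 2 min, 30 min, 1, 3, 6 h. Tissues weighed and counted; uptake as %ID/g, mean ± SD.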

Muscle tissue [2] = test: Biodistribution in muscle of C.B.-17/Icr +/+ Jcl mouse xenografted with human LNCAP and PC3 cells at 25.9 MBq, iv after 6 hrs; format: ADME, organism-based; settings: in vivo
Outline: (§2)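 Radioiodinated (¹²⁵I) tracer given by tail-vein injection to mice bearing LNCaP (left shoulder) and PC-3 (right shoulder) xenografts, 22–24 g, grown to about 5–10 mm. Groups of n=4 were decapitated at 2 min, 30 min, 1 h, 3 h or 6 h. Tissues were weighed and counted, and uptake was expressed as %ID/g (mean ± SD).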

Stomach [3] = test: Biodistribution in stomach of C.B.-17/Icr +/+ Jcl mouse xenografted with human LNCAP and PC3 cells at 25.9 MBq, iv after 6 hrs; format: ADME, organism-based; settings: in vivo; outline: as §2
Blood [4] = test: Biodistribution in blood of C.B.-17/Icr +/+ Jcl mouse xenografted with human LNCAP and PC3 cells at 25.9 MBq, iv after 6 hrs; format: ADME, organism-based; settings: in vivo; outline: as §1
Nucleic Acid [5] = test: Ratio of drug level in human PC3 cells xenografted in C.B.-17/Icr +/+ Jcl mouse to muscle of C.B.-17/Icr +/+ Jcl mouse xenografted with human LNCAP and PC3 cells at 25.9 MBq, iv after 3 hrs; format: ADME, organism-based; settings: in vivo
Outline: (§3)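 Mice (22–24 g) carried PC-3 (right shoulder) and LNCaP (left shoulder) tumors, raised by injecting 1–5 × 10⁶ cells in 1:1 PBS/Matrigel and used at about 5–10 mm diameter. [¹²⁵I]-tracer was given via the tail vein, n=4 per time point, and mice were decapitated at 2 min, 30 min, 1, 3 or 6 h. Tissues were weighed and γ-counted as %ID/g. Tumor/blood and tumor/muscle ratios were taken from %ID/g, mean ± SD.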

Muscle tissue [6] = test: Biodistribution in muscle of C.B.-17/Icr +/+ Jcl mouse xenografted with human LNCAP and PC3 cells at 25.9 MBq, iv after 3 hrs; format: ADME, organism-based; settings: in vivo; outline: as §2
Heart = test: Biodistribution in heart of C.B.-17/Icr +/+ Jcl mouse xenografted with human LNCAP and PC3 cells at 25.9 MBq, iv after 3 hrs; format: ADME, organism-based; settings: in vivo; outline: as §1
Stomach [7] = test: Biodistribution in stomach of C.B.-17/Icr +/+ Jcl mouse xenografted with human LNCAP and PC3 cells at 25.9 MBq, iv after 3 hrs; format: ADME, organism-based; settings: in vivo; outline: as §2
Blood [8] = test: Biodistribution in blood of C.B.-17/Icr +/+ Jcl mouse xenografted with human LNCAP and PC3 cells at 25.9 MBq, iv after 3 hrs; format: ADME, organism-based; settings: in vivo; outline: as §1
Thyroid gland [9] = test: Biodistribution in thyroid of C.B.-17/Icr +/+ Jcl mouse xenografted with human LNCAP and PC3 cells at 25.9 MBq, iv after 1 hr; format: ADME, organism-based; settings: in vivo; outline: as §2
LNCaP [10] = test: Biodistribution in LNCAP cells in C.B.-17/Icr +/+ Jcl mouse xenografted with human LNCAP and PC3 cells at 25.9 MBq, iv after 1 hr; format: ADME, organism-based; settings: in vivo; outline: as §1
Spleen = test: Biodistribution in spleen of C.B.-17/Icr +/+ Jcl mouse xenografted with human LNCAP and PC3 cells at 25.9 MBq, iv after 1 hr; format: ADME, organism-based; settings: in vivo; outline: as §2
Intestine [11] = test: Biodistribution in intestine of C.B.-17/Icr +/+ Jcl mouse xenografted with human LNCAP and PC3 cells at 25.9 MBq, iv after 1 hr; format: ADME, organism-based; settings: in vivo; outline: as §1
Stomach [12] = test: Biodistribution in stomach of C.B.-17/Icr +/+ Jcl mouse xenografted with human LNCAP and PC3 cells at 25.9 MBq, iv after 1 hr; format: ADME, organism-based; settings: in vivo; outline: as §2
Nucleic Acid [13] = test: Ratio of drug level in human PC3 cells xenografted in C.B.-17/Icr +/+ Jcl mouse to muscle of C.B.-17/Icr +/+ Jcl mouse xenografted with human LNCAP and PC3 cells at 25.9 MBq, iv after 30 mins; format: ADME, organism-based; settings: in vivo, 0.5 h; outline: as §3
Nucleic Acid [14] = test: Ratio of drug level in human LNCAP cells xenografted in C.B.-17/Icr +/+ Jcl mouse to muscle of C.B.-17/Icr +/+ Jcl mouse xenografted with human LNCAP and PC3 cells at 25.9 MBq, iv after 30 mins; format: ADME, organism-based; settings: in vivo, 0.5 h
Outline: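 Tumor-to-blood and tumor-to-muscle ratios were calculated from %ID/g values in ¹²⁵I-tracer biodistribution in LNCaP/PC-3 xenografted mice. Tail-vein dosing, n=4 per time point, sacrifice at 2 min, 30 min, 1, 3 or 6 h.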

Nucleic Acid [15] = test: Ratio of drug level in human LNCAP cells to human PC3 cells xenografted in C.B.-17/Icr […] Jcl mouse at 25.9 MBq, iv after 30 mins; format: ADME, organism-based; settings: in vivo, 0.5 h
Thyroid gland [16] = test: Biodistribution in thyroid of C.B.-17/Icr +/+ Jcl mouse xenografted with human LNCAP and PC3 cells at 25.9 MBq, iv after 30 mins; format: ADME, organism-based; settings: in vivo, 0.5 h; outline: as §2
Liver = test: Biodistribution in liver of C.B.-17/Icr […] Jcl mouse xenografted with human LNCAP and PC3 cells at 25.9 MBq, iv after 30 mins; format: ADME, organism-based; settings: in vivo, 0.5 h; outline: as §1
Intestine [17] = test: Biodistribution in intestine of C.B.-17/Icr +/+ Jcl mouse xenografted with human LNCAP and PC3 cells at 25.9 MBq, iv after 30 mins; format: ADME, organism-based; settings: in vivo, 0.5 h; outline: as §1
Blood [18] = test: Biodistribution in blood of C.B.-17/Icr +/+ Jcl mouse xenografted with human LNCAP and PC3 cells at 25.9 MBq, iv after 30 mins; format: ADME, organism-based; settings: in vivo, 0.5 h; outline: as §1
[19] = Ratio of drug level in human PC3 cells xenografted in C.B.-17/Icr +/+ Jcl mouse to blood of C.B.-17/Icr +/+ Jcl mouse xenografted with human LNCAP and PC3 cells at 25.9 MBq, iv after 2 mins; format: ADME, organism-based; settings: PC3 tumour xenograft relative to blood; outline: as §3
LNCaP [20] = test: Biodistribution in LNCAP cells in C.B.-17/Icr +/+ Jcl mouse xenografted with human LNCAP and PC3 cells at 25.9 MBq, iv after 2 mins; format: ADME, organism-based; settings: in vivo; outline: as §1
Muscle tissue [21] = test: Biodistribution in muscle of C.B.-17/Icr +/+ Jcl mouse xenografted with human LNCAP and PC3 cells at 25.9 MBq, iv after 2 mins; format: ADME, organism-based; settings: in vivo; outline: as §2
Serum = test: Drug degradation in C.B.-17/Icr +/+ Jcl mouse serum after 18 hrs; format: ADME, cell-free
Outline: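 Serum came from heart blood of isoflurane-anesthetized male C.B.-17/Icr +/+ mice (20–22 g), centrifuged at 1,500 × g and stored at −80 °C. ¹²⁵I tracer was incubated in serum at 37 °C, then methanol was added. The sample was centrifuged at 5,000 × g, passed through a 0.45 μm filter, and analyzed by radio-HPLC for intact tracer versus degradation peaks.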

Drug uptake (LNCaP [1]): 6.7 % ID/g
Drug uptake (Muscle tissue [2]): 0.1 % ID/g
Drug uptake (Stomach [3]): 0.7 %ID
Drug uptake (Blood [4]): 0.5 % ID/g
Ratio (Nucleic Acid [5]): 1.5
Drug uptake (Muscle tissue [6]): 0.2 % ID/g
Drug uptake (Heart): 0.7 % ID/g
Drug uptake (Stomach [7]): 1 %ID
Drug uptake (Blood [8]): 0.7 % ID/g
Drug uptake (Thyroid gland [9]): 0.01 %ID
Drug uptake (LNCaP [10]): 7 % ID/g
Drug uptake (Spleen): 36.5 % ID/g
Drug uptake (Intestine [11]): 16.5 % ID/g
Drug uptake (Stomach [12]): 1 %ID
Ratio (Nucleic Acid [13]): 1.6
Ratio (Nucleic Acid [14]): 11.1
Ratio (Nucleic Acid [15]): 10.1
Drug uptake (Thyroid gland [16]): 0 %ID
Drug uptake (Liver): 13.7 % ID/g
Drug uptake (Intestine [17]): 11.2 % ID/g
Drug uptake (Blood [18]): 1.3 % ID/g
Kp at 2 min [19]: 0.4
Drug uptake (LNCaP [20]): 4.2 % ID/g
Drug uptake (Muscle tissue [21]): 1.4 % ID/g
Stability (Serum): Unstable
Structure (SMILES): O=C(O)CC[C@H](NC(=O)N[C@@H](CSC1CC(=O)N(CCCC[C@H](NC(=O)CNC(=O)c2cccc([125I])c2)C(=O)O)C1=O)C(=O)O)C(=O)O (stereo not given in full)
